Experiments:
[1] = biological target: Estrogen receptor beta (Homo sapiens) (UniProt Q92731); assay: Relative binding affinity to ERbeta by radiometric binding assay relative to estradiol
In short: (§1)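 RBA values for the PAMAM-dendrimer conjugate are calculated from the concentration of attached ligand rather than that of the conjugate.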

[2] = biological target: T1, Estrogen receptor (Homo sapiens) (UniProt P03372); assay: Relative binding affinity to ERalpha by radiometric binding assay relative to estradiol; in short: as §1
T1 sequence (whole entry): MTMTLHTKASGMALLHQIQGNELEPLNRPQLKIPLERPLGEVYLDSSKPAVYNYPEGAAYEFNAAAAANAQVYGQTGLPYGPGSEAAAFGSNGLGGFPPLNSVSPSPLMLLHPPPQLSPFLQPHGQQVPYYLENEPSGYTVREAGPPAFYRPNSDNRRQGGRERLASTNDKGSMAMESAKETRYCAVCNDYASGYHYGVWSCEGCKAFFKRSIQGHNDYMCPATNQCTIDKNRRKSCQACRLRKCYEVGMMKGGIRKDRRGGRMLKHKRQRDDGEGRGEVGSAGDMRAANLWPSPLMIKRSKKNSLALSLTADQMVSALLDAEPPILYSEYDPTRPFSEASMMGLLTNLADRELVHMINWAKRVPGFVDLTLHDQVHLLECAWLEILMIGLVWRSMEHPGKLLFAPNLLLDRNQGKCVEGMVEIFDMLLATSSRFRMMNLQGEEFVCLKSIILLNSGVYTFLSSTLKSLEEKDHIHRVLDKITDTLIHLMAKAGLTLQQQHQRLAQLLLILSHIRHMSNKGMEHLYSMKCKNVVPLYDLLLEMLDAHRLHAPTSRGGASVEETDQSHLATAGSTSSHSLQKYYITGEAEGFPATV

Chain of Estrogen receptor beta (Homo sapiens) (Q92731 whole entry): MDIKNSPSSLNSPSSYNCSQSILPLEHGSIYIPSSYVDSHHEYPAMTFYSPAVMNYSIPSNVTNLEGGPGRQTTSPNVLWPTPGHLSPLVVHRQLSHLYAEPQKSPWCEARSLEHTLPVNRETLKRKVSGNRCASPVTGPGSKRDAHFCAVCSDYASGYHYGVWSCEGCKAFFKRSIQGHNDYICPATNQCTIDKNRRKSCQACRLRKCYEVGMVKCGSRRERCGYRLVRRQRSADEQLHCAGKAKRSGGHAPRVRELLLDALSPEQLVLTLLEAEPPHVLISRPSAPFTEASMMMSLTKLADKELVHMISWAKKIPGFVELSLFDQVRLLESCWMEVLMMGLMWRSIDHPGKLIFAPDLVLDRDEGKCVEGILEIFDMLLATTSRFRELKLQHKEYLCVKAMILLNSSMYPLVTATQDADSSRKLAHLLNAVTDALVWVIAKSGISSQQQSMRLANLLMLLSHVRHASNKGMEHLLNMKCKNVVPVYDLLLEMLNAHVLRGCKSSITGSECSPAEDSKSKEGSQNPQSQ

Compound	relative binding affinity (RBA) [1]	relative binding affinity (RBA) [2]
Cc1ccc(C(=O)NCCCCn2c(-c3ccc(O)cc3)c(C)c3cc(O)ccc32)cc1	0.048	
CCCCOCCCCCCn1c(-c2ccc(O)cc2)c(C)c2cc(O)ccc21	3	
CC(=O)NCCNCc1ccc(OCCCn2c(-c3ccc(O)cc3)c(C)c3cc(O)ccc32)cc1	0.24	2.17
Cc1c(-c2ccc(O)cc2)n(Cc2ccc(O)cc2)c2ccc(O)cc12	1	10
CCCCOc1ccc(Cn2c(-c3ccc(O)cc3)c(C)c3cc(O)ccc32)cc1	1.2	
COCCCCCCn1c(-c2ccc(O)cc2)c(C)c2cc(O)ccc21	2	11
Cc1c(-c2ccc(O)cc2)n(CCCCCCO)c2ccc(O)cc12	1.4	13
CCSC(SCC)c1ccc(OCCCn2c(-c3ccc(O)cc3)c(C)c3cc(O)ccc32)cc1	0.084	
COc1ccc(Cn2c(-c3ccc(O)cc3)c(C)c3cc(O)ccc32)cc1	6.5	11

From ChEMBL document CHEMBL1154527, “Tethered indoles as functionalizable ligands for the estrogen receptor” (Bioorg Med Chem Lett, 2009)
